Structures are written as SMILES. Activity calls are given as the source filed them. The calls are words filed in the database; no cut-off is given here.

The values below come from ChEMBL document CHEMBL1944617, “Near infrared active heptacyanine dyes with unique cancer-imaging and cytotoxic properties” (Bioorg Med Chem Lett, 2012).

Data set [1] concerns HeLa. The experiment in a line: Cytotoxicity against human HeLa cells assessed as cell survival at 5 to 10 uM after 24 hrs by trypan blue exclusion assay. Format: functional. In short, it runs like this:
(§1)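 Cells treated 24 h with dye at 5, 10 or 20 µM (PC-3 in RPMI; HeLa and HDF in DMEM; 10% FBS, 1% penicillin/streptomycin). Cells pelleted, PBS-washed, mixed 1:1 with 0.4% trypan blue in PBS pH 7.4, 5 min room temperature. Blue cells scored non-viable by microscope counting. Mean and SD of three independent experiments.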

Data set [2] is described as follows: Cellular uptake in human PC3 cell cytoplasm at 20 uM after 8 hrs by fluorescence confocal microscopic analysis. The data set is classed as ADME, cell-based. As to conditions: pc-3, 8 h. The method in brief:
(§2)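 PC-3 (RPMI) or primary human dermal fibroblasts (DMEM), 10% FBS, 1% pen/strep, grown on glass coverslips and exposed to dye at 20 µM for 8 h. Fixed in cold (−20 °C) methanol 10 min, blocked in 2% BSA/PBS at 37 °C 1 h, actin stained with fluorescent phalloidin 1 h RT, mounted with DAPI antifade. NIR dye imaged with ICG filter set and 780 nm LED.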

Data set [3] in a line: Cytotoxicity against human HDF cells assessed as cell death at 5 to 10 uM after 24 hrs by trypan blue exclusion assay. Format: cell-based. In short, it runs like this: (§3)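 Primary human dermal fibroblasts in DMEM with 10% FBS and 1% pen/strep, dosed at 5, 10 or 20 µM for 24 h. Cells pelleted and washed with PBS, then mixed 1:1 with 0.4% trypan blue in PBS pH 7.4, 5 min RT. Blue cells scored non-viable by microscope counting. Mean ± SD of three independent experiments.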

Data set [4] concerns HeLa. The experiment in a line: Cytotoxicity against human HeLa cells after 48 hrs by MTT assay. The data set is classed as functional, cell-based. The method in brief: (§4)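 HeLa and HDF in DMEM, PC-3 in RPMI, each with 10% FBS and 1% pen/strep. Seeded at 5 × 10³ cells/well, then given dye in DMSO (final DMSO 0.1%) at 0, 0.75, 1, 2, 5, 10, 15, 20 µM for 48 h. Washed twice with PBS, MTT added, 4 h at 37 °C in the dark. Formazan dissolved in DMSO, A570 read. IC50 taken from the survival-versus-concentration curve.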
Background: Tetrazolium dyes change colour on reduction, which living cells bring about.

Data set [5] can be described thus: Cytotoxicity against human HDF cells assessed as cell survival at 5 to 10 uM after 24 hrs by trypan blue exclusion assay. Conditions: read-out: Survival. The data set is classed as cell-based. The method in brief:
as §1

The nature of data set [6]: Cytotoxicity against human HDF cells after 48 hrs by MTT assay. As to conditions: for IC50: Homo sapiens, HDF; for Activity: human, hdf. The data set is classed as cell-based. In short, it runs like this: as §4
In data set [7] the test system is PC-3. The experiment in a line: Cytotoxicity against human PC3 cells assessed as cell death at 5 to 20 uM after 24 hrs by trypan blue exclusion assay. Format: functional. In short, it runs like this: as §1
Data set [8] has as its system PC-3. The data set can be described thus: Cytotoxicity against human PC3 cells assessed as cell survival at 5 to 10 uM after 24 hrs by trypan blue exclusion assay. Format: functional. In short, it runs like this:
as §1

In data set [9] the test system is HeLa. The data set can be described thus: Cytotoxicity against human HeLa cells assessed as cell death at 5 to 20 uM after 24 hrs by trypan blue exclusion assay. The data set is classed as functional. The method in brief:
as §1

Data set [10] deals with PC-3. The experiment in a line: Cytotoxicity against human PC3 cells after 48 hrs by MTT assay. The data set is classed as functional, cell-based. Conditions: for IC50: PC-3, 48 h. The method in brief:
as §4

Data set [11] can be described thus: Cytotoxicity against human HDF cells assessed as cell death at 20 uM after 24 hrs by trypan blue exclusion assay. The data set is classed as cell-based. In short, it runs like this:
as §3

Data set [12] is described as follows: Cellular uptake in human HDF cell cytoplasm at 20 uM after 8 hrs by fluorescence confocal microscopic analysis. The data set is classed as ADME, cell-based. The method in brief: as §2
The nature of data set [13]: Cytotoxicity against human HDF cells assessed as cell viability at 5 to 20 uM after 24 hrs by trypan blue exclusion assay. The data set is classed as cell-based. As to conditions: for Activity: hdf, 24 h, 20 µM. The method in brief:
as §3

By IC50 is commonly meant the point on the concentration scale where inhibition reaches its midpoint. Lower therefore signals higher potency. Regarding `COC(=O)CCCCCN1/C(=C/C=C2\CCCC(/C=C/C3=[N+](CCCCCC(=O)O)c4ccccc4C3(C)C)=C2Cl)C(C)(C)c2ccccc21.[Br-]`, the Survival in the data set on HeLa [1] and in the data set on PC-3 [8] was 20% in each case. Also, the Drug uptake entry in [2] is reported as “Active”; in data set [12] it was “Not Active”. The values for the Activity in data set [3] and in [11] were 10% and 80%, respectively. In addition, the IC50 is 1000 nM in the data set on HeLa [4], 5000 nM in data set [6] and 2000 nM in the data set with PC-3 [10]. Moreover, in data set [5], the viability at 24 h, up to 10 µM turned out to be 85%. The result in the data set on PC-3 [7] and in the data set with HeLa [9] was Active.

For `COC(=O)CCCCCN1/C(=C/C=C2\CCCC(/C=C/C3=[N+](CCCCCC(=O)OC)c4ccccc4C3(C)C)=C2Cl)C(C)(C)c2ccccc21.[Br-]`, the viability at 24 h, up to 20 µM in [13] (HDF cells, read-out: Activity) is 100%. Also, the Drug uptake entry in data set [2] is recorded as “Active”; in [12] it was “Not Active”. The values for the IC50 (in the data set on HeLa [4]; in data set [6]; in the data set with PC-3 [10]) were 800 nM, 10000 nM and 3000 nM, respectively. Besides, the Activity with PC-3 [7] and in the data set on HeLa [9] was over 90% in each case.

On to `CC1(C)C(/C=C/C2=C(Cl)C(=C/C=C3/N(CCCCCC(=O)O)c4ccccc4C3(C)C)/CCC2)=[N+](CCCCCC(=O)O)c2ccccc21.[Br-]`, for which the Activity result in data set [13] and in data set [6] was “Non-toxic” in each case. Besides, the Drug uptake result in data set [2] and in [12] was “Not Active” in each case. Besides, the outcome in the data set on HeLa [4], with PC-3 [7], in the data set on HeLa [9] and in the data set on PC-3 [10] was inactive.

For the compound `CC1(C)C(/C=C/C2=C(Cl)C(=C/C=C3\N(CCCCS(=O)(=O)[O-])c4ccccc4C3(C)C)/CCC2)=[N+](CCCCS(=O)(=O)[O-])c2ccccc21.[Na+]`, the Activity entry in data set [13] and in [6] was “Non-toxic” throughout. Also, the Drug uptake result in data set [2] and in data set [12] was “Not Active” throughout.

Consider `CC1(C)C(/C=C/C2=C(Cl)C(=C/C=C3/N(CCCCS(=O)(=O)O)c4ccccc4C3(C)C)/CCC2)=[N+](CCCCS(=O)(=O)[O-])c2ccccc21`, for which the result in the data set with HeLa [4], in the data set with PC-3 [7], in the data set on HeLa [9] and in the data set with PC-3 [10] was inactive.
